{
  "source": "paper PMC7187372",
  "about": "(Journal of Clinical Pharmacology, 2019)",
  "key": {"[1]": {"details": "higher; cited from earlier work"}, "[2]": {"test": "Population pharmacokinetic analysis", "type": "in vivo, human", "outline": "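Single-dose intensive plasma sampling to 120 h (B1371001) or 24 h (B1371002), sparse in B1371003; multiple-dose intensive in all. HPLC–MS/MS assay, LLOQ 0.200 ng/mL. SAEM/IMP estimation; proportional residual error on log concentrations; missing covariates imputed as population median.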"}, "[3]": {"test": "Healthy volunteer population PK model", "type": "in vivo, human", "outline": "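Model built from noncancer subjects in studies B1371010 and B1371014 (n = 49; 1937 plasma concentrations). Structure: 2-compartment, first-order absorption and elimination, allometric body-weight scaling. Estimation by FOCEI. Food entered empirically as a linear covariate on ka. Residual error was proportional across all subjects. Intersubject variability is reported as CV (%).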"}, "[4]": {"test": "Simulation of steady-state exposure", "parameters": "species or system human"}, "Ketoconazole": {"test": "Ketoconazole", "type": "in vivo, human", "details": "glasdegib 200-mg single dose, ketoconazole 400 mg daily, healthy subjects"}, "[5]": {"details": "cited from earlier work"}, "[6]": {"details": "cited from earlier work", "remark": "listed apart in the source"}, "[7]": {"details": "cited from earlier work", "remark": "listed apart in the source"}, "[8]": {"details": "cited from earlier work", "remark": "listed apart in the source"}, "[9]": {"details": "healthy subjects; cited from earlier work"}, "[10]": {"details": "cited from earlier work", "remark": "listed apart in the source"}, "[11]": {"system": "Hedgehog pathway marker glioma‐associated oncogene homolog 1 (GLI1)", "details": "plasma exposures at doses ≥100 mg QD; cited from earlier work"}, "[12]": {"details": "bootstrap median, 1000 resampled data sets"}, "[13]": {"details": "healthy volunteer model vs final model, higher"}, "[14]": {"details": "healthy volunteer model, n = 49, FOCEI"}, "[15]": {"details": "glasdegib 200-mg single dose, ketoconazole 400 mg daily, healthy subjects"}},
  "data": [
    {"smiles": "Cc1c(C(=O)Nc2ccc(N3C[C@@H](C)O[C@@H](C)C3)nc2)cccc1-c1ccc(OC(F)(F)F)cc1", "note": "[sonidegib, Sonidegib]", "values": [
      {"measurement": "Clearance in healthy subjects relative to patients with cancer", "setting": "[1]", "value": 3, "unit": "fold"}
    ]},
    {"smiles": "CN1CC[C@@H](NC(=O)Nc2ccc(C#N)cc2)C[C@@H]1c1nc2ccccc2[nH]1", "note": "[glasdegib, Glasdegib]", "values": [
      {"measurement": "Residual error, proportional error, Hematologic", "setting": "[2]; bootstrap median", "value": 65.7, "unit": "%"},
      {"measurement": "Residual error, proportional error, Solid tumors", "setting": "[2]; bootstrap median", "value": 59.3, "unit": "%"},
      {"measurement": "CL/F", "setting": "[2]; [12]", "value": 6.23, "unit": "L/h"},
      {"measurement": "Q/F", "setting": "[2]; [12]", "value": 1.58, "unit": "L/h"},
      {"measurement": "Vc/F", "setting": "[2]; [12]", "value": 3.52, "unit": "L"},
      {"measurement": "Vp/F", "setting": "[2]; [12]", "value": 296.04, "unit": "L"},
      {"measurement": "ka", "setting": "[2]; [12]", "value": 0.06, "unit": "hour^–1"},
      {"measurement": "θBPBL", "setting": "[2]; [12]", "value": "–0.004"},
      {"measurement": "θCYPmod", "setting": "[2]; [12]", "value": "–0.18"},
      {"measurement": "θCYPstrong", "setting": "[2]; [12]", "value": "–0.31"},
      {"measurement": "θWNCL", "setting": "[2]; [12]", "value": 0.41},
      {"measurement": "θsolid on Q/F", "setting": "[2]; [12]", "value": "–0.69"},
      {"measurement": "θsolid on Vp/F", "setting": "[2]; [12]", "value": "–0.81"},
      {"measurement": "Effect of age, sex, race and hepatic function on glasdegib PK parameters", "setting": "[2]; covariate analysis", "value": "not found to be significant covariates"},
      {"measurement": "Residual error, proportional error, Hematologic", "setting": "[2]; final model estimate", "value": 65.8, "unit": "%"},
      {"measurement": "Residual error, proportional error, Solid tumors", "setting": "[2]; final model estimate", "value": 59.5, "unit": "%"},
      {"measurement": "Change in CL/F per 1% change in baseline percentage bone marrow blasts", "setting": "[2]; from population median 38.2%, CL/F decreases as blasts increase", "value": 0.4, "unit": "%"},
      {"measurement": "Intersubject variability CL/F", "setting": "[3]; healthy volunteer model", "value": "19.6% (5.8%)"},
      {"measurement": "Intersubject variability Vc/F", "setting": "[3]; healthy volunteer model", "value": "11.0% (52.0%)"},
      {"measurement": "Intersubject variability ka", "setting": "[3]; healthy volunteer model", "value": "53.4% (10.6%)"},
      {"measurement": "CL/F in healthy subjects relative to patients with cancer", "setting": "[3]; [13]", "value": "> 1.6", "unit": "fold"},
      {"measurement": "ka in healthy subjects relative to patients with cancer", "setting": "[3]; [13]", "value": "over 13 fold"},
      {"measurement": "Residual error, proportional error", "setting": "[3]; healthy volunteer model, all subjects", "value": 58.6, "unit": "%"},
      {"measurement": "CL/F", "setting": "[3]; [14]", "value": "10.1 (4.1%) L/h"},
      {"measurement": "Q/F", "setting": "[3]; [14]", "value": "1.92 (11.4%) L/h"},
      {"measurement": "Vc/F", "setting": "[3]; [14]", "value": "112 (4.1%) L"},
      {"measurement": "Vp/F", "setting": "[3]; [14]", "value": "53.5 (6.9%) L"},
      {"measurement": "ka", "setting": "[3]; [14]", "value": "0.79 (8.9%) hour^–1"},
      {"measurement": "Intersubject variability Q/F", "setting": "[3]; healthy volunteer model, FIXED", "value": 3.2, "unit": "% FIXED"},
      {"measurement": "Intersubject variability Vp/F", "setting": "[3]; healthy volunteer model, FIXED", "value": 3.2, "unit": "% FIXED"},
      {"measurement": "Exposure increase from CL/F reduction", "setting": "[4]; 10th percentile baseline body weight vs 70 kg", "value": "~1.1", "unit": "fold"},
      {"measurement": "Simulated fold change in steady-state maximum concentration and area under the curve", "setting": "[4]; 90th percentile baseline body weight", "value": "~0.75"},
      {"measurement": "Exposure increase from CL/F reduction", "setting": "[4]; 90th percentile baseline bone marrow blasts", "value": "~1.1", "unit": "fold"},
      {"measurement": "Increase in area under the curve", "setting": "[4]; strong CYP3A inhibitors", "value": "~1.4", "unit": "fold"},
      {"measurement": "Decrease in CL/F with ketoconazole", "setting": "Ketoconazole", "value": 58, "unit": "%"},
      {"measurement": "Dose proportionality of plasma exposure", "setting": "[5]; 5-600 mg QD, single and multiple daily dosing", "value": "dose‐proportional increase in plasma exposure"},
      {"measurement": "Maximum tolerated dose (MTD)", "setting": "[5]; oral, patients", "value": 400, "unit": "mg QD"},
      {"measurement": "Absolute oral bioavailability", "setting": "[6]", "value": 77.12, "unit": "%"},
      {"measurement": "Radiolabeled dose recovered in feces (mean)", "setting": "[7]; 100 mg dose", "value": 41.7, "unit": "%"},
      {"measurement": "Radiolabeled dose recovered in urine (mean)", "setting": "[7]; 100 mg dose", "value": 48.9, "unit": "%"},
      {"measurement": "Renal contribution to elimination", "setting": "[7]", "value": "around 17%"},
      {"measurement": "Unchanged glasdegib recovered in feces", "setting": "[7]; of the 100 mg dose", "value": 19.5, "unit": "%"},
      {"measurement": "Unchanged glasdegib recovered in urine", "setting": "[7]; of the 100 mg dose", "value": 17.2, "unit": "%"},
      {"measurement": "Plasma exposures with a strong CYP3A inhibitor", "setting": "[8]", "value": "increased"},
      {"measurement": "Increase in AUC extrapolated to infinity with ketoconazole vs glasdegib alone", "setting": "[8]; [15]", "value": 140, "unit": "%"},
      {"measurement": "Increase in maximum plasma concentration with ketoconazole vs glasdegib alone", "setting": "[8]; [15]", "value": 40, "unit": "%"},
      {"measurement": "Effect of high-fat meal or proton pump inhibitors on PK", "setting": "[9]", "value": "not affected in a clinically relevant manner"},
      {"measurement": "Plasma exposures with a strong CYP3A4 inducer", "setting": "[10]", "value": "decreased"},
      {"measurement": "Downregulation of GLI1", "setting": "[11]", "value": "robust and consistent"}
    ]}
  ]
}
